Measured values: ChEMBL document CHEMBL4000256, “Light-Regulated NO Release as a Novel Strategy To Overcome Doxorubicin Multidrug Resistance” (ACS Med Chem Lett, 2017)
Activity calls are given as the source filed them. The rule behind the calls is not given here.

What was measured:
Fibroblast = experiment: Cytotoxicity against 7 mW/cm'2 irradiated human fibroblasts at 5 uM coadministered with DOX measured after 20 mins by spectrophotometric method; type: cell-based
Summary of the method: (§1)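 Cells (M14 melanoma, human fibroblasts or rat H9c2 cardiomyocytes) kept 20 min at room temperature in PBS under 400 nm light (7 mW/cm2), alone or with 5 μM compound, given alone or with equimolar 5 μM doxorubicin. Damage read as extracellular LDH release. Triplicate measurements, n = 3.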

M14 [1] = experiment: Cytotoxicity against 7 mW/cm'2 irradiated human M14 cells assessed as increase in LDH release at 5 uM measured after 20 mins by spectrophotometric method; type: functional, cell-based; summary of the method: as §1
[2] = Induction of NO release in pH 7.4 PBS irradiated with 7 mW/cm2 light at 100 uM after 0.5 hrs by Griess assay
Summary of the method: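 Cell-free solution, 100 μM, in PBS (pH 7.4, 10 mM, 3% DMSO) irradiated at 400 nm (7 mW/cm2) for varying times. Nitrite generated is quantified by Griess assay.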

[3] = target: Multidrug resistance-associated protein 1 (Homo sapiens, UniProt P33527); experiment: Inhibition of MRP1 in 7 mW/cm'2 irradiated human M14 cells assessed as reduction in ATPase activity at 5 uM measured after 20 mins in presence of doxorubicin by immunoblotting
Summary of the method: (§2)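 M14 melanoma cells held 20 min at room temperature in PBS under 400 nm light (7 mW/cm2) with 5 μM compound, alone or with equimolar doxorubicin. Transporter ATPase activity then measured; n = 3.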

[4] = target: T1, Broad substrate specificity ATP-binding cassette transporter ABCG2 (Homo sapiens, UniProt Q9UNQ0); experiment: Inhibition of BCRP in 7 mW/cm'2 irradiated human M14 cells assessed as nitration of tyrosine in BCRP at 5 uM measured after 20 mins in presence of doxorubicin by immunoblotting
T1 sequence (Q9UNQ0 whole entry): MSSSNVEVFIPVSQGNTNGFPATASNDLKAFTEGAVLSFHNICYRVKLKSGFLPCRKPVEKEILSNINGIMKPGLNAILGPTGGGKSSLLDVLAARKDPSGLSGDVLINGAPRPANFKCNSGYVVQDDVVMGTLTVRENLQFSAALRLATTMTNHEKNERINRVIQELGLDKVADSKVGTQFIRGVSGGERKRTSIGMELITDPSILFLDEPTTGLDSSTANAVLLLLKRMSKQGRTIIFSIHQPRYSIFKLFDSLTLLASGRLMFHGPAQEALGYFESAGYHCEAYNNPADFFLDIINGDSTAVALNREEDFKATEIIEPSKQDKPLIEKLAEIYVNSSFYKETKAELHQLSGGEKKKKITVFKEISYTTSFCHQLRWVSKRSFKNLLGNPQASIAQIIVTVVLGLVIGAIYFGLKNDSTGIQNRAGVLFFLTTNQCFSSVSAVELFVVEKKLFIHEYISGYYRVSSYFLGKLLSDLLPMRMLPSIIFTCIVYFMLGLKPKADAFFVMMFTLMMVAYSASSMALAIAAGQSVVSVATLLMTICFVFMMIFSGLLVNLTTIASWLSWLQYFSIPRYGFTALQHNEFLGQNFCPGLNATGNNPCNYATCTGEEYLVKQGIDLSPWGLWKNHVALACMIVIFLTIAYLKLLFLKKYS
Summary of the method: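 M14 melanoma cells held 20 min at room temperature in PBS under 400 nm light (7 mW/cm2) with 5 μM compound, alone or with equimolar doxorubicin. Nitrated ABC transporters (Pgp, MRP1, MRP4, BCRP) detected by immunoblot.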

Homo sapiens [5] = species: Homo sapiens; experiment: Inhibition of Pgp in 7 mW/cm'2 irradiated human M14 cells assessed as reduction in ATPase activity at 5 uM measured after 20 mins in presence of doxorubicin by immunoblotting; summary of the method: as §2
Homo sapiens [6] = species: Homo sapiens; experiment: Inhibition of ABC transporter in 7 mW/cm'2 irradiated human M14 cells assessed as increase in nitrite release at 5 uM measured after 20 mins by Griess reagent based spectrophotometric method
Summary of the method: (§3)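 M14 melanoma cells held 20 min at room temperature in PBS, either in the dark or under 400 nm light (7 mW/cm2), with 5 μM compound alone or alongside 5 μM doxorubicin. Nitrite in the supernatant measured by Griess assay, in triplicate, n = 3.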

M14 [7] = experiment: Dark toxicity in human M14 cells assessed as increase in nitrite levels at 5 uM measured after 20 mins in presence of doxorubicin by Griess reagent based spectrophotometric method; type: cell-based; settings: m14, 20 min; summary of the method: as §3
Homo sapiens [8] = species: Homo sapiens; experiment: Inhibition of Pgp in 7 mW/cm'2 irradiated human M14 cells assessed as reduction in P-gp ATPase activity at 5 uM measured after 20 mins by spectrophotometric method; summary of the method: as §2
H9c2 = experiment: Dark toxicity against rat H9c2 cells at 5 uM measured after 20 mins by spectrophotometric method; type: cell-based; settings: h9c2, 20 min
Summary of the method: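 Human fibroblasts or rat H9c2 cardiomyocytes kept 20 min at room temperature in PBS, either in the dark or irradiated at λexc 400 nm, 7 mW/cm2, with or without 5 μM test agent. Cytotoxicity measured in triplicate; means ± SD, n = 3.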

[9] = Half life in DMEM medium; type: physicochemical
Bos taurus = species: Bos taurus; experiment: Binding affinity to calf thymus duplex DNA at 10 uM by fluorescence spectroscopic method
[10] = Induction of NO release in pH 7.4 PBS irradiated with 7 mW/cm2 light at 10 uM after 0.5 hrs by amperometric detection assay
Summary of the method: (§4)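 NO release recorded during alternating light (λexc 405 nm) and dark cycles. Solution at 10 μM in PBS (pH 7.4, 10 mM, 3% DMSO), with or without 18 μM ct-DNA.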

[11] = Induction of NO release in pH 7.4 PBS irradiated with 7 mW/cm2 light at 10 uM after 0.5 hrs in presence of calf thymus DNA by amperometric detection assay; summary of the method: as §4
[12] = Stability of the compound in PBS with 3% DMSO; type: physicochemical; settings: buffer
[13] = Stability of the compound in pH 7.4 PBS at 100 uM incubated under dark condition for >0.5 hrs; type: physicochemical; settings: buffer, pH 7.4, 0.5 h

Chain of Multidrug resistance-associated protein 1 (P33527 whole entry): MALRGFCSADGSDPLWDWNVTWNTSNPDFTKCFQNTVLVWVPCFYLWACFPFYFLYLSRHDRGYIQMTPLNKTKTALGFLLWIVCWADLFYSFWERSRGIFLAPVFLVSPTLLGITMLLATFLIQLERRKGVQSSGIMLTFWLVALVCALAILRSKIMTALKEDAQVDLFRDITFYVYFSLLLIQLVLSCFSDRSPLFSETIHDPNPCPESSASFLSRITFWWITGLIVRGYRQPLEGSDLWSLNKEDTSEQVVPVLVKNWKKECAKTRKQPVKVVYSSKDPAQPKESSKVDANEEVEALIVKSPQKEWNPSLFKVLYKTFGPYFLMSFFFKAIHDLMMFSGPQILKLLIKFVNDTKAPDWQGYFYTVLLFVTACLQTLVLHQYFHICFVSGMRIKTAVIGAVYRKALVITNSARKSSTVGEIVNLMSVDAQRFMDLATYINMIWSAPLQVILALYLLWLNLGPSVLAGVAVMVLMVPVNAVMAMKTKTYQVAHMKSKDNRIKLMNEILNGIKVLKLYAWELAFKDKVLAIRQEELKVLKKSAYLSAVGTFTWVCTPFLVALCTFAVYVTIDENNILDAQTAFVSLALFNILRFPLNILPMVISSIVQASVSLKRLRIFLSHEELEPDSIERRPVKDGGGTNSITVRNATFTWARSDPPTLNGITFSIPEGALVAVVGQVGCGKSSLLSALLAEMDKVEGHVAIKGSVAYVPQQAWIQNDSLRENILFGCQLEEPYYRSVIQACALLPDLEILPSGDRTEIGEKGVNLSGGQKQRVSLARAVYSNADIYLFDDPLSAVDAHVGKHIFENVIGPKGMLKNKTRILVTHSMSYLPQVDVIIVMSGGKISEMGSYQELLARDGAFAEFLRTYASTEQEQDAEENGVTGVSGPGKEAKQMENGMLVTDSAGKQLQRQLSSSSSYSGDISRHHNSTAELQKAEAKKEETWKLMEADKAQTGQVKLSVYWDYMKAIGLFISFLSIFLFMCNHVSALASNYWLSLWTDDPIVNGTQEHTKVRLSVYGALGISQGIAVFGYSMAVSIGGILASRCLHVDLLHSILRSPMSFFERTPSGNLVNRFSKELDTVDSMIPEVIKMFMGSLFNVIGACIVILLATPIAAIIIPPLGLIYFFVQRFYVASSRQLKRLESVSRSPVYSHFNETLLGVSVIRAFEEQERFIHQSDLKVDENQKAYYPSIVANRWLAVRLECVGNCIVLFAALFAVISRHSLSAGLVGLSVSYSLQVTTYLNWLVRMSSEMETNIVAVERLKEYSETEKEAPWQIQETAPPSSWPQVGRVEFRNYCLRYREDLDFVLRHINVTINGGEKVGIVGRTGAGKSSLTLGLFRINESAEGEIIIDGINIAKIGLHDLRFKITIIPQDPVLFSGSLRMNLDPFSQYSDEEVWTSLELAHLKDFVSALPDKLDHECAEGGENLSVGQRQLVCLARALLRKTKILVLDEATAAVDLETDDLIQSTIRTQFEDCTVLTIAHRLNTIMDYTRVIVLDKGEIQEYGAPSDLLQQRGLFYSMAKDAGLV

Row | Structure (SMILES) | Activity (Fibroblast) | Activity (M14 [1]) | Activity [2] | inhibition (INH) [3] | inhibition (INH) [4] | inhibition (Homo sapiens [5]) | inhibition (Homo sapiens [6]) | Activity (M14 [7]) | inhibition (Homo sapiens [8]) | Activity (H9c2) | half-life [9] [h] | Activity (Bos taurus) | Activity [10] | Activity [11] | Stability [12] | Stability [13]
1 | NCCCNc1ccc([N+](=O)[O-])c(C(F)(F)F)c1 | Non-Toxic | inactive | Active | Active | Active | Active | Active | Non-Toxic | Active | Non-Toxic | – | – | – | – | – | –
2 | COc1cccc2c1C(=O)c1c(O)c3c(c(O)c1C2=O)C[C@@](O)(C(=O)COC(=O)c1ccc(C(=O)NCCCNc2ccc([N+](=O)[O-])c(C(F)(F)F)c2)cc1)C[C@@H]3O[C@H]1C[C@H](N)[C@H](O)[C@H](C)O1.Cl | – | – | Active | – | – | – | Active | – | Active | Non-Toxic | > 24 | Active | Active | Active | Stable | Stable
